In brackets after ≈: the same amount, converted by molar mass.

The subject of one test is Trypanosoma brucei. The test can be described thus: Antitrypanosomal activity against Trypanosoma brucei.
Settings: not given
The format is functional, organism-based. The method in brief:
(§1)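 T. brucei brucei strain 221 cultured in complete HMI-9 with 10% FBS, 10% Serum Plus and penicillin/streptomycin; seeded at 1×10^5 per mL and exposed to test samples delivered in 10% DMSO for 48 h at 37 °C, 5% CO2. Vehicle wells served as 0% inhibition and 1 mM thimerosal stock as 100%. Viability read as ATP bioluminescence after CellTiter-Glo lysis.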
With `ClCCl` [METHYLENE CHLORIDE], the half-maximal inhibitory concentration (IC50) (as a rule, the concentration at which inhibition is half-maximal) is 0.3 µg/mL. As to `C=C1CCC[C@@H]2[C@@H](CC[C@@]3(C)CC[C@H]([C@H](C)C(=O)O)OO3)[C@H](C)CC[C@@]12C` [SIGMOSCEPTRELLIN B], the IC50 came to 0.2 µg/mL (≈ 0.528 µM).

The test system of the next test is Trypanosoma brucei brucei. The experiment in a line: Antitrypanosomal activity against Trypanosoma brucei brucei 221 after 48 hrs. Particulars: Trypanosoma brucei, 221, 48 h. The format is functional, organism-based. Summed up:
as §1
Regarding `C=C1CCCC(C)(C)C1CC[C@]1(C)CC[C@@H]([C@@H](C)C(=O)OC)OO1` (stereo partly specified), inhibition was half-maximal at 2 µg/mL (≈ 5.91 µM) (IC50). Turning to `COC(=O)[C@H](C)[C@H]1CC[C@@](C)(CC/C=C(\C)CCC(=O)C(C)(C)CCCC(C)=O)OO1`, 5 µg/mL (≈ 11.4 µM) corresponded to half-maximal inhibition (IC50). Same read-out and setting: to `C=C1CCC[C@@H]2[C@@](C)(CC[C@]3(C)CC[C@H]([C@@H](C)C(=O)OC)OO3)[C@H](C)CC[C@@]12C` belongs 2 µg/mL (≈ 4.92 µM).

As for `C=C1CCC[C@@H]2[C@@](C)(CC[C@]3(C)CC[C@H]([C@@H](C)C(=O)O)OO3)[C@H](C)CC[C@@]12C`, the half-maximal inhibitory concentration (IC50) turned out to be 1 µg/mL (≈ 2.55 µM). `CC1=C(CC/C(C)=C/CC[C@]2(C)CC[C@H]([C@@H](C)C(=O)O)OO2)C(C)(C)CCC1` returned an IC50 of 0.9 µg/mL (≈ 2.29 µM). The same measure, in the same setting: as for `COC(=O)[C@H](C)[C@@H]1CC[C@@](C)(CC/C=C(\C)CCC(=O)C(C)(C)CCCC(C)=O)OO1`, the figure is 3 µg/mL (≈ 6.84 µM); as for `COC(=O)[C@H](C)[C@H](O)CC[C@](C)(O)CCCC(C)CCC(=O)C(C)(C)CCCC(C)=O` (stereo partly specified), above 25 µg/mL; as for `CC(=O)CCCC(C)(C)C(=O)CC/C(C)=C/CC[C@]1(C)CC[C@H]([C@@H](C)C(=O)O)OO1` [(+)-MUQUBILONE B], 2 µg/mL (≈ 4.71 µM). Still for that read-out and setting: as for `C=C1CCC[C@@H]2[C@@H](CC[C@@]3(C)CC[C@H]([C@H](C)C(=O)O)OO3)[C@H](C)CC[C@@]12C` [SIGMOSCEPTRELLIN B], the figure is 0.2 µg/mL (≈ 0.528 µM).

For another test, the system named is Trypanosoma brucei rhodesiense. The experiment in a line: Antitrypanosomal activity against Trypanosoma brucei rhodesiense STIB 900. Format: functional, organism-based.
Settings: not given
Consider `CC(C)(N)CNC(=O)CC1CC[C@]2(CC1)OC[C@]1(O2)C2CC3CC(C2)CC1C3` (stereo partly specified), for which 0.9 µg/mL (≈ 2.3 µM) corresponded to half-maximal inhibition (IC50). `C[C@@H]1CC[C@H]2[C@@H](C)C(=O)O[C@@H]3O[C@@]4(C)CC[C@@H]1[C@]32OO4` [ARTEMISININ] came in with a concentration for half-maximal inhibition (IC50) of 25 µg/mL (≈ 88.5 µM). Turning to `CC(C)(N)CNC(=O)C[C@H]1CC[C@]2(CC1)OO[C@]1(O2)C2CC3CC(C2)CC1C3` [OZ277], the IC50 was determined as 0.6 µg/mL (≈ 1.53 µM).

The next test concerns Trypanosoma brucei rhodesiense. The experiment in a line: Antitrypanosomal activity against Trypanosoma brucei rhodesiense trypomastigotes after 72 hrs. Format: functional, organism-based.
Settings: not given
`C[C@@H]1CC[C@H]2[C@@H](C)C(=O)O[C@@H]3O[C@@]4(C)CC[C@@H]1[C@]32OO4` [ARTEMISININ] came in with a 50% inhibitory concentration (IC50) of 6 µg/mL (≈ 21.3 µM). `N=C(N)c1ccc(OCCCCCOc2ccc(C(=N)N)cc2)cc1` [PENTAMIDINE] showed an IC50 of 0.4 µg/mL (≈ 1.17 µM).
